pIC50: −log10 of the molar value. Active and inactive are the calls of the source. The rule behind the calls is not given here.
How the values were obtained:
[1] = target: Proto-oncogene tyrosine-protein kinase Src (Homo sapiens) (UniProt P12931); assay: Inhibition of recombinant SRC (unknown origin) assessed as residual activity at 1 uM relative to control
[2] = test system: MCF7; assay: Cell cycle arrest in BrdU pulse-labelled human MCF7 cells assessed as accumulation at subG1 phase at 8 to 250 nM after 24 hrs by propidium iodide staining based flow cytometry; type: functional
[3] = target: Eukaryotic elongation factor 2 kinase (Homo sapiens) (UniProt O00418); assay: Inhibition of recombinant EF2K (unknown origin) assessed as residual activity at 1 uM relative to control
[4] = test system: K562; assay: Cytotoxicity against human K562 cells assessed as reduction in cell viability after 72 hrs by calcein AM staining based fluorescence assay; type: functional; conditions: K562, 72 h
Outline: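 Cells were grown in DMEM with 10% FBS, penicillin and streptomycin at 37 °C in 5% CO2. Three doses were tested in triplicate for 72 h.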

[5] = target: Mitogen-activated protein kinase 8 (Homo sapiens) (UniProt P45983); assay: Inhibition of recombinant JNK1 (unknown origin) assessed as residual activity at 1 uM relative to control
[6] = target: Protein kinase C alpha type (Homo sapiens) (UniProt P17252); assay: Inhibition of recombinant PKCalpha (unknown origin) assessed as residual activity at 1 uM relative to control
[7] = target: Tyrosine-protein kinase JAK2 (Homo sapiens) (UniProt O60674); assay: Inhibition of recombinant JAK2 (unknown origin) assessed as residual activity at 1 uM relative to control
[8] = test system: HCT-116; assay: Induction of apoptosis in human HCT116 cells assessed as caspase3 activation using Ac-DEVD-AMC as substrate preincubated for 24 hrs followed by substrate addition measured after 3 hrs by fluorescence assay; type: functional, cell-based
[9] = test system: HCT-116; assay: Induction of apoptosis in human HCT116 cells assessed as caspase7 activation using Ac-DEVD-AMC as substrate preincubated for 24 hrs followed by substrate addition measured after 3 hrs by fluorescence assay; type: functional, cell-based
[10] = target: Mitogen-activated protein kinase kinase kinase 11 (Homo sapiens) (UniProt Q16584); assay: Inhibition of recombinant MLK3 (unknown origin) assessed as residual activity at 1 uM relative to control
[11] = target: Vascular endothelial growth factor receptor (Homo sapiens) (UniProt P17948+P35916+P35968); assay: Inhibition of recombinant VEGFR (unknown origin) assessed as residual activity at 1 uM relative to control; type: protein assay
[12] = target: Dual specificity mitogen-activated protein kinase kinase 1 (Homo sapiens) (UniProt Q02750); assay: Inhibition of recombinant MKK1 (unknown origin) assessed as residual activity at 1 uM relative to control
[13] = target: Homeodomain-interacting protein kinase 2 (Homo sapiens) (UniProt Q9H2X6); assay: Inhibition of recombinant HIPK2 (unknown origin) assessed as residual activity at 1 uM relative to control
[14] = target: Ribosomal protein S6 kinase beta-1 (Homo sapiens) (UniProt P23443); assay: Inhibition of recombinant S6K1 (unknown origin) assessed as residual activity at 1 uM relative to control
[15] = test system: MCF7; assay: Cell cycle arrest in BrdU pulse-labelled human MCF7 cells assessed as accumulation at late G2/M phase at 8 to 250 nM after 24 hrs by propidium iodide staining based flow cytometry; type: functional
[16] = target: Mitogen-activated protein kinase kinase kinase 7 (Homo sapiens) (UniProt O43318); assay: Inhibition of recombinant TAK1 (unknown origin) assessed as residual activity at 1 uM relative to control
[17] = target: Rho-associated protein kinase 2 (Homo sapiens) (UniProt O75116); assay: Inhibition of recombinant ROCK2 (unknown origin) assessed as residual activity at 1 uM relative to control
[18] = target: Dual specificity tyrosine-phosphorylation-regulated kinase 1A (Homo sapiens) (UniProt Q13627); assay: Inhibition of recombinant DYRK1A (unknown origin) assessed as residual activity at 1 uM relative to control
[19] = Cell cycle arrest in BrdU pulse-labelled human HCT116 cells assessed as decrease in cells at S phase at 125 to 500 nM after 24 hrs by propidium iodide staining based flow cytometry; type: functional; conditions: HCT-116
[20] = species: Homo sapiens; assay: Inhibition of recombinant PKA (unknown origin) assessed as residual activity at 1 uM relative to control
[21] = test system: G-361; assay: Induction of apoptosis in human G361 cells assessed as caspase3 activation using Ac-DEVD-AMC as substrate at IC50 preincubated for 24 hrs followed by substrate addition measured after 3 hrs by fluorescence assay; type: functional, cell-based
[22] = target: 3-phosphoinositide-dependent protein kinase 1 (Homo sapiens) (UniProt O15530); assay: Inhibition of recombinant PDK1 (unknown origin) assessed as residual activity at 1 uM relative to control
[23] = target: MAP/microtubule affinity-regulating kinase 3 (Homo sapiens) (UniProt P27448); assay: Inhibition of recombinant MARK3 (unknown origin) assessed as residual activity at 1 uM relative to control
[24] = test system: G-361; assay: Induction of apoptosis in human G361 cells assessed as caspase7 activation using Ac-DEVD-AMC as substrate at 5 times IC50 preincubated for 24 hrs followed by substrate addition measured after 3 hrs by fluorescence assay; type: functional, cell-based
[25] = Cell cycle arrest in BrdU pulse-labelled human HCT116 cells assessed as accumulation at late G2/M phase at 125 to 500 nM after 24 hrs by propidium iodide staining based flow cytometry; type: functional; conditions: HCT-116
[26] = target: Ribosomal protein S6 kinase alpha-1 (Homo sapiens) (UniProt Q15418); assay: Inhibition of recombinant RSK1 (unknown origin) assessed as residual activity at 1 uM relative to control
[27] = test system: G-361; assay: Induction of apoptosis in human G361 cells assessed as caspase7 activation using Ac-DEVD-AMC as substrate at IC50 preincubated for 24 hrs followed by substrate addition measured after 3 hrs by fluorescence assay; type: functional, cell-based
[28] = target: Casein kinase II (Homo sapiens) (UniProt P67870+P68400+P19784); assay: Inhibition of recombinant CK2 (unknown origin) assessed as residual activity at 1 uM relative to control; type: protein-complex assay
[29] = target: Tyrosine-protein kinase Lck (Homo sapiens) (UniProt P06239); assay: Inhibition of recombinant LCK (unknown origin) assessed as residual activity at 1 uM relative to control
[30] = target: Serine/threonine-protein kinase PLK1 (Homo sapiens) (UniProt P53350); assay: Inhibition of recombinant PLK1 (unknown origin) assessed as residual activity at 1 uM relative to control
[31] = target: RAC-alpha serine/threonine-protein kinase (Homo sapiens) (UniProt P31749); assay: Inhibition of recombinant PKBalpha (unknown origin) assessed as residual activity at 1 uM relative to control
[32] = target: Serine/threonine-protein kinase TBK1 (Homo sapiens) (UniProt Q9UHD2); assay: Inhibition of recombinant TBK1 (unknown origin) assessed as residual activity at 1 uM relative to control
[33] = target: Insulin-like growth factor 1 receptor (Homo sapiens) (UniProt P08069); assay: Inhibition of recombinant IGF1R (unknown origin) assessed as residual activity at 1 uM relative to control
[34] = target: Serine/threonine-protein kinase Sgk1 (Homo sapiens) (UniProt O00141); assay: Inhibition of recombinant SGK1 (unknown origin) assessed as residual activity at 1 uM relative to control
Chain of Serine/threonine-protein kinase Sgk1 (Homo sapiens) (O00141 whole entry): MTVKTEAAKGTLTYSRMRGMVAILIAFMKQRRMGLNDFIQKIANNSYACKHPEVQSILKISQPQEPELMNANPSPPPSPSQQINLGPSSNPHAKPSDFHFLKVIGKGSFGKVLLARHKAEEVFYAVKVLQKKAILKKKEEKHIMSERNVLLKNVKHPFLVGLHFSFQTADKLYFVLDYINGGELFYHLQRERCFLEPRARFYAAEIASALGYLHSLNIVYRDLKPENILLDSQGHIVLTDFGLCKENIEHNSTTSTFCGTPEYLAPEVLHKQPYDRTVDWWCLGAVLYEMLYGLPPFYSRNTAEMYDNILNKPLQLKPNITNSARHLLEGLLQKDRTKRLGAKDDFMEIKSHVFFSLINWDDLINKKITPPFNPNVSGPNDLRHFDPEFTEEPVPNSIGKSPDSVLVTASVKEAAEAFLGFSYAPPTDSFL

Chain of Mitogen-activated protein kinase 8 (Homo sapiens) (P45983 whole entry): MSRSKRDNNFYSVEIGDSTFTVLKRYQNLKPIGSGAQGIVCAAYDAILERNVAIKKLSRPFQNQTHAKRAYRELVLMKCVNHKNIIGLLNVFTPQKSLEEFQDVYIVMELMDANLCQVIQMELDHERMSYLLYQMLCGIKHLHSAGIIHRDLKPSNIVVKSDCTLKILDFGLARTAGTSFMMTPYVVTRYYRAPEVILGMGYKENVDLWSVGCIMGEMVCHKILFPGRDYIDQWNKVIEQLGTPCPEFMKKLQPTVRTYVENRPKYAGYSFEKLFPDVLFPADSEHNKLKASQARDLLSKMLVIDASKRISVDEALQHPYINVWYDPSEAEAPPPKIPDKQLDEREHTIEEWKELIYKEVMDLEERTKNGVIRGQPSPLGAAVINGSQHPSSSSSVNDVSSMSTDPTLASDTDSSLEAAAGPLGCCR
Chain of Proto-oncogene tyrosine-protein kinase Src (Homo sapiens) (P12931 2-536 limits assumed): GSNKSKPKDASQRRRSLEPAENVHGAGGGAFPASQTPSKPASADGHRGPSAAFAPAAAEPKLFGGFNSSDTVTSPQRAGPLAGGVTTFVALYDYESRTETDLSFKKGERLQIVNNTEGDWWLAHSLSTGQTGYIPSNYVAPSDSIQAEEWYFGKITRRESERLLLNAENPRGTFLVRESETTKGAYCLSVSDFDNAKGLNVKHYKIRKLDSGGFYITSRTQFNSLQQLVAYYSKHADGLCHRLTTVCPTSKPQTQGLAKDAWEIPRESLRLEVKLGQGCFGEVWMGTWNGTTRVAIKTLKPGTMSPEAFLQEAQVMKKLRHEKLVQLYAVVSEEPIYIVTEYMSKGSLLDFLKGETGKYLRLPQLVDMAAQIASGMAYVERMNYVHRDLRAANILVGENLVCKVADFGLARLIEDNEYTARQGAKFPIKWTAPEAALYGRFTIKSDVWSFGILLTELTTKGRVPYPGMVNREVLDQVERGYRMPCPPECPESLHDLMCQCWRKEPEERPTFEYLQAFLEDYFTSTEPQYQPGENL
Chain of MAP/microtubule affinity-regulating kinase 3 (Homo sapiens) (P27448 whole entry, looked up): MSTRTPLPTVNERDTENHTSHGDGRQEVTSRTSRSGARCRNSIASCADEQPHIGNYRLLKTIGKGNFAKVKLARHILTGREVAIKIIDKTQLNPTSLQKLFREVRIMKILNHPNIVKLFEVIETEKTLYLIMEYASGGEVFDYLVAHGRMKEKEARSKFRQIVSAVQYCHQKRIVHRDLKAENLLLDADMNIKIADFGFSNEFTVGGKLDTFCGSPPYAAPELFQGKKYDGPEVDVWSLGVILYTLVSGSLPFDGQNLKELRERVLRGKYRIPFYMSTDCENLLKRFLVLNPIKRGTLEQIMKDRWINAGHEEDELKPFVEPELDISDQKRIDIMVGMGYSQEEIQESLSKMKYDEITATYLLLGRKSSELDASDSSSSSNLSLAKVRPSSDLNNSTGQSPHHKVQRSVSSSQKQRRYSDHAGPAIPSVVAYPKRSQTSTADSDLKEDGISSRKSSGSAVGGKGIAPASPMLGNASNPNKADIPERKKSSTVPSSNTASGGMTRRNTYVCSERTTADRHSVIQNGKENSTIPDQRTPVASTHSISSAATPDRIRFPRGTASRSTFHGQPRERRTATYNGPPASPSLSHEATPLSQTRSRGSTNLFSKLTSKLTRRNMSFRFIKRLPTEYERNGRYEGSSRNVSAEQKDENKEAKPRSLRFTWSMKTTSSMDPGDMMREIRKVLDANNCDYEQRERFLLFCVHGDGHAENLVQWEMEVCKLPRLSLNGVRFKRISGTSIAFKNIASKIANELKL
Chain of Mitogen-activated protein kinase kinase kinase 7 (Homo sapiens) (O43318 whole entry): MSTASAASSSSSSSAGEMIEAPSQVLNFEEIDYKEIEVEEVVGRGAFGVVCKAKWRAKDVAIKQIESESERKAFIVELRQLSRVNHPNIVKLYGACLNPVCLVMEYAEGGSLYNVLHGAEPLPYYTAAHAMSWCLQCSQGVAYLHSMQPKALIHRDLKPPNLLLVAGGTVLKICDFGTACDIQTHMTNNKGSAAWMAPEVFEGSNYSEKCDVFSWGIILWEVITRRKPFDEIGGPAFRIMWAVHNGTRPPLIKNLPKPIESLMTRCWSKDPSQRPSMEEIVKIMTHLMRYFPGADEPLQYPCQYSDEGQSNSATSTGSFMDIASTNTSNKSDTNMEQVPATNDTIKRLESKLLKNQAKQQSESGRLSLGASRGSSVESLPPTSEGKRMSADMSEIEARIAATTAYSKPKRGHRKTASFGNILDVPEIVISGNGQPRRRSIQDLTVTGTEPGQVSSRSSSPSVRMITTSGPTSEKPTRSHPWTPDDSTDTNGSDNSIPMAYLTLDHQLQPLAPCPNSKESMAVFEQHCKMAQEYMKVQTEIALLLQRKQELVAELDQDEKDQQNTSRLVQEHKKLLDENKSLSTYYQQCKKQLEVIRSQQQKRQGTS
Chain of Serine/threonine-protein kinase PLK1 (Homo sapiens) (P53350 whole entry): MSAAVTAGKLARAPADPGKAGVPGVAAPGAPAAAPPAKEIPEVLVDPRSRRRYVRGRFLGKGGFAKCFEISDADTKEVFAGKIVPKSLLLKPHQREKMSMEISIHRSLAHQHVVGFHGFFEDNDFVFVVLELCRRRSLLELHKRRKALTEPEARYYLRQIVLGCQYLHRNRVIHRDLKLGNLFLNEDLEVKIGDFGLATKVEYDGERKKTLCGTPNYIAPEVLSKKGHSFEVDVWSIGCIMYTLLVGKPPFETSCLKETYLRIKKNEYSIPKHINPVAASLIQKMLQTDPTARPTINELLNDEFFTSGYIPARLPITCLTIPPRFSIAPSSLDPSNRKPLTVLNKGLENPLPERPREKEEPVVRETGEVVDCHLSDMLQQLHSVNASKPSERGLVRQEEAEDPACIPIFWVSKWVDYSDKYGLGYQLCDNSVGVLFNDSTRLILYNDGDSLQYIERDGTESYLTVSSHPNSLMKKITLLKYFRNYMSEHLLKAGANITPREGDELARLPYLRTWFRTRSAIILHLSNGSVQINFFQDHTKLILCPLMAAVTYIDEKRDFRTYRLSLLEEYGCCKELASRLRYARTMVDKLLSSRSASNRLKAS
Chain of Serine/threonine-protein kinase TBK1 (Homo sapiens) (Q9UHD2 whole entry): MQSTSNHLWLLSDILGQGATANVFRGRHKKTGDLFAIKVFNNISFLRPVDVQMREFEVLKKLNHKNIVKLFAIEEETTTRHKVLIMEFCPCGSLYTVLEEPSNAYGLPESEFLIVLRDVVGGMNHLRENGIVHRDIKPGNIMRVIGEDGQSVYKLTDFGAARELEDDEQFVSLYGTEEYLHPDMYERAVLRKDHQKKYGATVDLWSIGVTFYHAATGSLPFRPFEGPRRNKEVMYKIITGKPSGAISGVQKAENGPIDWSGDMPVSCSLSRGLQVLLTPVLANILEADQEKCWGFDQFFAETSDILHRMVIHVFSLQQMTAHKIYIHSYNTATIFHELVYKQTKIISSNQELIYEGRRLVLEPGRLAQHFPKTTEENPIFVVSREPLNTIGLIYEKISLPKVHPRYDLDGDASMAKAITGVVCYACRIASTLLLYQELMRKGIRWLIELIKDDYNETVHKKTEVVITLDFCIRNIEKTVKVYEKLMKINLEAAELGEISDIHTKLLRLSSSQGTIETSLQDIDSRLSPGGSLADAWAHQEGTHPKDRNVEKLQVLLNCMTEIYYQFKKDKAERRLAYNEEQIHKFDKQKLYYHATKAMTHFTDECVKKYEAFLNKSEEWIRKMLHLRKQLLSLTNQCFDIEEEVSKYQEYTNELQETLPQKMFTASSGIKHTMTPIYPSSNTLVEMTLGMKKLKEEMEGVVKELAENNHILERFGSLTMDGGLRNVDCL

In the case of `CC(O)CNc1nc(NCc2ccc(-c3ccccn3)cc2)c2[nH]nc(C(C)C)c2n1` (centres undefined), the Activity [1] was 88%, the Activity [2] was “Active” and the Activity [3] was 92%. It also gave a pIC50 [4] of 7.24, an Activity [5] of 93% and an Activity [6] greater than 100%. The Activity [7] was greater than 100%, the Activity [8] was “Dose-dependent effect” and the Activity [9] was “Dose-dependent effect”. It also gave an Activity [10] of 98%, an Activity [11] greater than 100% and an Activity [12] of 87%. For the same compound, the Activity [13] was greater than 100%, the Activity [14] was greater than 100% and the Activity [15] was “Active”. For the same compound, the Activity [16] was greater than 100%, the Activity [17] was greater than 100% and the Activity [18] was 60%. The Activity [19] was “Active”, the Activity [20] was 96% and the Activity [21] was “Active”. The Activity [22] was greater than 100%, the Activity [23] was greater than 100% and the Activity [24] was “Active”. For the same compound, the Activity [25] was “Active”, the Activity [26] was 77% and the Activity [27] was “Active”. For the same compound, the Activity [28] was 89%, the Activity [29] was greater than 100% and the Activity [30] was 97%. For the same compound, the Activity [31] was greater than 100%, the Activity [32] was 92% and the Activity [33] was greater than 100%. The Activity [34] was greater than 100%.

From ChEMBL document CHEMBL3774312, “5-Substituted 3-isopropyl-7-[4-(2-pyridyl)benzyl]amino-1(2)H-pyrazolo[4,3-d]pyrimidines with anti-proliferative activity as potent and selective inhibitors of cyclin-dependent kinases” (Eur J Med Chem, 2016)
